{
  "source": "paper PMC4004768",
  "about": "(The Journal of antibiotics, 2013)",
  "key": {"B. subtilis ATCC6633": {"tested_on": "B. subtilis ATCC6633", "assay": "antimicrobial activity assay in liquid medium", "assay_type": "cell-based, Bacillus subtilis"}, "B. subtilis ATCC 6633 [1]": {"tested_on": "B. subtilis ATCC 6633", "assay": "propidium iodide uptake", "assay_type": "cell-based, Bacillus subtilis", "details": "B. subtilis ATCC 6633, lower efficiency than nisin"}, "B. subtilis ATCC 6633 [2]": {"tested_on": "B. subtilis ATCC 6633", "assay": "membrane potential by flow cytometry with DiOC2", "assay_type": "cell-based, Bacillus subtilis", "details": "0, 0.2, 2, 20 μM, triplicate flow cytometry", "summary_of_the_method": "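Flow cytometry on bacteria exposed to the test compound at 0, 0.2, 2 and 20 μM, with DiOC2 as the membrane-potential dye. The read-out is mean fluorescence intensity averaged over triplicate measurements. An alternative read-out is the ratio of fluorescence at 610 and 530 nm.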"}, "[3]": {"details": "cited from earlier work"}, "[4]": {"details": "specific activity against B. subtilis ATCC6633, liquid medium"}},
  "data": [
    {"substance": "Geobacillin I", "values": [
      {"measurement": "MIC relative to nisin", "setting": "B. subtilis ATCC6633; B. subtilis ATCC 6633, higher MIC compared to nisin", "value": "four-fold higher"},
      {"measurement": "IC50", "setting": "B. subtilis ATCC6633; [4]", "value": "560 ± 10", "unit": "nM"},
      {"measurement": "MIC", "setting": "B. subtilis ATCC6633; [4]", "value": 1.0, "unit": "µM"},
      {"measurement": "efficiency in PI uptake relative to nisin", "setting": "B. subtilis ATCC 6633 [1]", "value": "two-fold lower"},
      {"measurement": "change in mean fluorescence intensity (MFI), DiOC2", "setting": "B. subtilis ATCC 6633 [2]", "value": "significant decrease"},
      {"measurement": "stability at physiological pH compared to nisin", "setting": "[3]", "value": "higher stability"}
    ]}
  ]
}
